# Rows were chosen to be rich in hits. Some 5.7% of all compounds tested hit in one or more screens of this group.
# Beta apoptosis = beta cell apoptosis inhibition; AID 435005; protection from apoptosis, % (no concentration beside the values); INS-1E cytokine-induced death, ATP luminescence, 48 h; percent of positive-control rescue, neutral wells zero; actives 0.8% (n = 300,000);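 active means Every replicate reaches about 75%, or at least half do and their mean reaches it too, limit read from the data; inconclusive means At least half of replicates reach the limit but their mean does not; inactive means Under half of replicates reach the limit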;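 further: 0% = cytokine-treated negative control wells and 100% = positive control rescue; higher means more ATP so stronger rescue from cytokine killing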
# Mdm2 MdmX PPI = disrupts the human Mdm2-MdmX interaction; O15151+Q00987; SaOS-2 split-luciferase Mdm2/MdmX complementation, luminescence; inhibition, % at 8 µM; actives 3% (n = 330,000); AID 485346;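 active means inhibition of at least 50% at 8 µM in the primary screen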
# Target sequence (O15151 whole entry, looked up): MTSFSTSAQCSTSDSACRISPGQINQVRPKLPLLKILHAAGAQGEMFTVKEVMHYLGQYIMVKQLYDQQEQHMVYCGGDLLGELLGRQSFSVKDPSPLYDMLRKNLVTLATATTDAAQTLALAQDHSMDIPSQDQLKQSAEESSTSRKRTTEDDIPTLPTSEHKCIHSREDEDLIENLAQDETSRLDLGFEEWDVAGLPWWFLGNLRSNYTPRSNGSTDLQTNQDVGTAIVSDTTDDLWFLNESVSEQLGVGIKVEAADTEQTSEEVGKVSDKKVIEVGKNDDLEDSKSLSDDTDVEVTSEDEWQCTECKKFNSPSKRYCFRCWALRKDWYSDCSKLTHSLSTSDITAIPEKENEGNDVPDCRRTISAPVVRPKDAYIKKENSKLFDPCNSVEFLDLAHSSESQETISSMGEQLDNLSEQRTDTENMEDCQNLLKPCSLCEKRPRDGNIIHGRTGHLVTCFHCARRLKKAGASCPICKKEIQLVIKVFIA
# Target sequence (Q00987 whole entry, looked up): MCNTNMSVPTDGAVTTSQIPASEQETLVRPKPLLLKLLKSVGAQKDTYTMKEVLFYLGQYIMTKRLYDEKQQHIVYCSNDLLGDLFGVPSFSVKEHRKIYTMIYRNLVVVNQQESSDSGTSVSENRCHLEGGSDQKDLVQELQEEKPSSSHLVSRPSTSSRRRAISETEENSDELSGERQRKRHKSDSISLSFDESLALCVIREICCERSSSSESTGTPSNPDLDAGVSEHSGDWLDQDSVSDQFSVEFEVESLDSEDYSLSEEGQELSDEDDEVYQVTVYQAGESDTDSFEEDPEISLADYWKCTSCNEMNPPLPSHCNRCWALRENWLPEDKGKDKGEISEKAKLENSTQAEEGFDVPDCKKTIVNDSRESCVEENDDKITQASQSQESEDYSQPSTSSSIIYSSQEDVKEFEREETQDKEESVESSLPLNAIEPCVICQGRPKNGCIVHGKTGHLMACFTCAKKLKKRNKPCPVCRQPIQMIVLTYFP
# CSC inhib = cancer stem cell inhibition; cancer stem cell-like cells viability, luminescence; inhibition, % at 7.5 µM; actives 1.1% (n = 300,000); AID 2717; in the data active means inhibition above about 75%; inconclusive means no clear call, values can overlap the other calls; tested in HMLE shEcad cells
# SKKanGAS inh = inhibitors of SKKanGAS S. pyogenes growth in kanamycin (SK-promoter or general growth effect); BacTiter-Glo, 6 h; inhibition, % at 7.5 µM; actives 1.3% (n = 300,000); AID 1662;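 active means mean replicate score, as percent of positive control median, at least 50; inconclusive means mean below 50 but one replicate at or above 50; inactive means mean and every replicate below 50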;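 further: strain carries kanamycin resistance gene driven by streptokinase promoter and grows in 40 µg/ml kanamycin; loss of luminescence reflects streptokinase promoter inhibition or plain growth inhibition; 0% = median of DMSO wells and 100% = positive control at its reference dose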
# T cruzi inh = blocks replication of Trypanosoma cruzi; inhibition, % (concentration not given with the values); actives 1.4% (n = 300,000); T. cruzi beta-gal in NIH3T3, luminescence, 90 h; AID 1885;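 active means mean inhibition across valid replicates above about 55%, limit read from the data; inconclusive means mean below that limit but half or more replicates reach it; inactive means mean below it, under half of replicates reach it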;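 further: signal also drops with host cell toxicity which is not excluded here; 0% = plate median of DMSO wells and 100% = zero luminescence signal; higher percent means less beta-gal luminescence so fewer parasites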
#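 System: NIH/3T3 fibroblasts plus reporter T. cruzi. Medium: DMEM plus 2% FBS. Probe or stimulus: 5000 reporter trypomastigotes per well. Compound: single 50 nL compound addition per well in DMSO. Incubation: co-culture of at least 90 h after 3 h attachment. Detection: GalScreen β-gal luminescence, detergent lysis, 60 min. Evaluation: parasite load inhibition, %.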
# Calb FLC = affects C. albicans growth with fluconazole | C. albicans CaCi-2 (fluconazole-resistant clinical isolate) + fluconazole, Alamar Blue growth, 48 h | growth inhibition, % (no concentration beside the values) | actives 0.57% (n = 300,000) | AID 1979;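 active means growth inhibition above about 58% in most replicates, limit read from the data, passing the limit was not always enough; inconclusive means exactly half the replicates above a set limit; inactive means most replicates below a set limit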;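 further: all wells also contain fluconazole at 8 µg/ml as a sub-toxic cotreatment; 0% = median of DMSO wells and 100% = median of geldanamycin control wells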
# Mdm2 MdmX conf = confirmation of human Mdm2/MdmX interaction inhibitors; shares compounds with Mdm2 MdmX PPI; Mdm2-MdmX binding, luminescent assay; inhibition, % at 8 µM; actives 55% (n = 10,000); AID 489028; in the data active means inhibition above about 40%
# Full FLuc ctr = inhibits full-length luciferase, flagging false Mdm2/MdmX hits; inhibition, % at 8 µM; AID 504607; actives 77% (n = 6,200); shares compounds with Mdm2 MdmX PPI; SaOS-2 full-length luciferase counterscreen, luminescence;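 active means mean inhibition at 8 µM reaching about 37%, which flags the compound as non-specific, limit read from the data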;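 further: p53-null SaOS-2 cells with luciferase driven by a doxycycline-inducible promoter; compound on cells about two nights before reading with doxycycline added after day one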
# * marks the source's active call; other numbers are inactive results; u = inconclusive; x = no result shown; ! = repeats disagree.
SMILES,Beta apoptosis,Mdm2 MdmX PPI,CSC inhib,SKKanGAS inh,T cruzi inh,Calb FLC,Mdm2 MdmX conf,others
COc1ccc(C(=O)NCCCNC(=O)c2cnccn2)cc1Br,0,-6,x,2,1,4,x,
COc1ccc(NS(=O)(=O)c2cc(NC(=O)c3ccco3)ccc2N2CCCCC2)cc1,12,60*,52,19,21,-3,40,Full FLuc ctr=60*
CCOc1ccc(S(=O)(=O)c2c[nH]c3ccccc3c2=O)cc1,-1,-8,-10,-8,5,-1,x,
C=CCn1cnc2c(c1=O)c1nc3ccccc3nc1n2/N=C/c1cc(OC)c(OC)c(OC)c1,102*,86*,41,40,16,-2,75*,Full FLuc ctr=65*
OCCN1CCN(c2ncnc3c2c(-c2ccccc2)cn3-c2ccc(F)cc2)CC1,-7,25,x,0,21,-5,x,
COc1ccc(Nc2nc(N)c([N+](=O)[O-])c(NC3CCCCC3)n2)cc1,3,70*,101*,32,18,8,12,
N/C(=N\OC(=O)c1cccc(Br)c1)c1ccccc1,2,-51,6,-1,9,5,x,
COc1ccc(-c2cc(C(=O)N(C)Cc3nc4ccccc4c(=O)[nH]3)c3ccccc3n2)cc1OC,12,52*,23,x,x,x,12,
COc1cccc(-c2ccc3ncnc(NCc4cccs4)c3c2)c1,9,64*,45,x,x,x,51*,Full FLuc ctr=39*
O=C(NCCN1CCOCC1)c1ccccc1OCc1ccccc1,-4,12,-7,x,x,x,x,
COc1ccc(/C=N/Nc2ncnc3c2[nH]c2ccc(C)cc23)c(OC)c1OC,54,77*,2,1,13,-4,53*,Full FLuc ctr=10
Cc1ccc(C)c(S(=O)(=O)NCc2ccc(C(=O)N3CCN(C)CC3)cc2)c1,-3,17,17,3,x,15,x,
CCCCN(Cc1ccco1)C(=O)c1cc2c(=O)[nH]c3ccc(C)cc3c2s1,22,84*,17,8,36,2,37,Full FLuc ctr=24
COc1cccc(CN(C)C(=O)c2cc(-c3ccc(F)cc3)nc3ccccc23)c1,14,53*,18,14,24,u,16,
COC(=O)/C(=C\Nc1ccc(OC)cc1)NC(=O)c1ccc(Cl)cc1Cl,-1,16,2,5,-11,3,x,
COc1cc2c(=O)n(Cc3ccco3)c(=O)n(CC(=O)c3cccc(Br)c3)c2cc1OC,19,50*,-4,5,18,10,25,
Cc1cc(C)n(-c2nc(NCCN(C)C)c3c4c(sc3n2)COC(C)(C)C4)n1,-1,65*,6,12,27,-44,37,Full FLuc ctr=63*
CCCC(=O)Nc1ccc(C(=O)NNC(=S)NC(=O)c2ccc(Br)o2)cc1,x,17,17,27,-12,1,x,
CCc1ccccc1NC(=O)CN1CCN(C(=O)CNC(=O)c2ccc(-c3ccccc3)cc2)CC1,13,50*,x,x,x,x,25,
Cc1ccc(C(=O)Nc2nc3ccccc3[nH]2)cc1,30,64*,13,x,9,3,49*,Full FLuc ctr=58*
COc1ccc(CCC(=O)Nc2nc(C)c(C(=O)N(C)C)s2)cc1,-1,-5,23,-8,-16,-12,x,
C=C(C)CSc1cc(C)nc2c(-c3ccccc3)c(C)nn12,7,29,38,23,36,60,x,
c1coc(CNc2ncnc3sc4c(c23)CCCCC4)c1,3,13,-3,5,17,-6,x,
COc1ccc(/C=N/NC(=O)c2cccc([N+](=O)[O-])c2)c2ccccc12,27,86*,50,2,-18,0,23,
Cc1nn(C(C)C(=O)NCCN2CCCCCC2)c(=O)c2nn(-c3ccccc3)c(C)c12 (stereo unspecified),-5,12,0,0,-3,-4,x,
SMILES,Beta apoptosis,Mdm2 MdmX PPI,CSC inhib,SKKanGAS inh,T cruzi inh,Calb FLC,Mdm2 MdmX conf,others
CC(C)Oc1ccc(C(=O)Nc2cccc(S(=O)(=O)N3CCCC3)c2)cc1,-3,18,-10,x,x,x,x,
CCN(CC)CCn1c(SCC(=O)Nc2cccc(OC)c2)nc2c(sc3ccccc32)c1=O,7,51*,16,12,7,2,36,
O=C(Nc1nnc(-c2ccco2)o1)c1ccc(S(=O)(=O)N2CCCC2)cc1,-2,10,21,0,-2,-9,x,
CC1(c2ccc3c(c2)OCCO3)NC(=O)N(CC(=O)Nc2ccccc2F)C1=O (stereo unspecified),x,1,x,x,x,x,x,
Cc1cc(C)cc(N(CC(=O)NCC2CCCO2)C(=O)CCC(=O)Nc2nccs2)c1 (stereo unspecified),1,9,x,-5,-2,-6,x,
COc1ccc(C(=O)NCC(=O)OCc2nc(N)nc(Nc3ccccc3C)n2)cc1,-3,9,x,x,x,x,x,
CCn1c2ccccc2c2cc(Nc3cc(C)nc4ncnn34)ccc21,45,83*,51,19,11,13,72*,Full FLuc ctr=109*
CCCc1sc(N/N=C/c2ccccn2)nc1-c1ccc(Br)cc1,111*,75*,126*,67*,65*,-31,24,
Nc1cc(=O)[nH]c(SCC(=O)c2ccc(O)cc2O)n1,-6,1,-3,0,11,-1,x,
COc1ccc([C@@H]2[C@@H]3C(=O)N(C(C)(C)C)C(=O)[C@@H]3[C@]3(Cc4ccc(Cl)cc4)C(=O)N(c4ccc(OC)cc4)C(=O)N23)cc1,-3,40,-5,0,7,-4,x,
CC(=O)c1ccc(OCCCCCCCOc2ccc(C(C)=O)cc2)cc1,x,-20,0,-3,-3,-2,x,
CCCCN(c1ccc(C(=O)OC)cc1)S(=O)(=O)c1ccccc1,1,62*,-6,3,13,-7,2,
COc1cc2nc(N3CCNCC3)nc(N)c2cc1OC,-7,23,2,7,32,u,x,
COc1ccc(C2c3ccc4ccccc4c3Oc3ncn(Cc4ccco4)c(=N)c32)cc1OC (stereo unspecified),-2,85*,80*,14,-3,-1,54*,Full FLuc ctr=67*
CCN1CCN(c2nc3c(C)cccn3c(=O)c2C=C(C#N)C#N)CC1,-4,4,-12,-2,-24,5,x,
CCN(Cc1ccccc1)S(=O)(=O)c1ccc(C(=O)N(CCCN(C)C)c2nc3cc(C)cc(C)c3s2)cc1,x,98*,102*,34,45,4,55*,Full FLuc ctr=68*

# Screens deposited in PubChem BioAssay by several laboratories.
